Structures are written as SMILES.

The nature of series [1]: Antiproliferative activity against human HAEC cells expressing VEGFR after 72 hrs by MTT assay. The format is functional, cell-based. Summed up:
(§1)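 MTT reduction by mitochondrial enzyme as viability read-out in primary endothelial HAEC and cancer HT29 cells. IC50 is the concentration giving 50% inhibition of proliferation, taken from dose-response curves of percent proliferation plotted against compound concentration.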
A general note: Formazan colour is commonly taken as a measure of viable cells.

The target in series [2] is Vascular endothelial growth factor receptor 2 (Homo sapiens, UniProt P35968). Briefly: Competitive inhibition of VEGFR2 by qPCR method.
Sequence of Vascular endothelial growth factor receptor 2 (P35968 whole entry): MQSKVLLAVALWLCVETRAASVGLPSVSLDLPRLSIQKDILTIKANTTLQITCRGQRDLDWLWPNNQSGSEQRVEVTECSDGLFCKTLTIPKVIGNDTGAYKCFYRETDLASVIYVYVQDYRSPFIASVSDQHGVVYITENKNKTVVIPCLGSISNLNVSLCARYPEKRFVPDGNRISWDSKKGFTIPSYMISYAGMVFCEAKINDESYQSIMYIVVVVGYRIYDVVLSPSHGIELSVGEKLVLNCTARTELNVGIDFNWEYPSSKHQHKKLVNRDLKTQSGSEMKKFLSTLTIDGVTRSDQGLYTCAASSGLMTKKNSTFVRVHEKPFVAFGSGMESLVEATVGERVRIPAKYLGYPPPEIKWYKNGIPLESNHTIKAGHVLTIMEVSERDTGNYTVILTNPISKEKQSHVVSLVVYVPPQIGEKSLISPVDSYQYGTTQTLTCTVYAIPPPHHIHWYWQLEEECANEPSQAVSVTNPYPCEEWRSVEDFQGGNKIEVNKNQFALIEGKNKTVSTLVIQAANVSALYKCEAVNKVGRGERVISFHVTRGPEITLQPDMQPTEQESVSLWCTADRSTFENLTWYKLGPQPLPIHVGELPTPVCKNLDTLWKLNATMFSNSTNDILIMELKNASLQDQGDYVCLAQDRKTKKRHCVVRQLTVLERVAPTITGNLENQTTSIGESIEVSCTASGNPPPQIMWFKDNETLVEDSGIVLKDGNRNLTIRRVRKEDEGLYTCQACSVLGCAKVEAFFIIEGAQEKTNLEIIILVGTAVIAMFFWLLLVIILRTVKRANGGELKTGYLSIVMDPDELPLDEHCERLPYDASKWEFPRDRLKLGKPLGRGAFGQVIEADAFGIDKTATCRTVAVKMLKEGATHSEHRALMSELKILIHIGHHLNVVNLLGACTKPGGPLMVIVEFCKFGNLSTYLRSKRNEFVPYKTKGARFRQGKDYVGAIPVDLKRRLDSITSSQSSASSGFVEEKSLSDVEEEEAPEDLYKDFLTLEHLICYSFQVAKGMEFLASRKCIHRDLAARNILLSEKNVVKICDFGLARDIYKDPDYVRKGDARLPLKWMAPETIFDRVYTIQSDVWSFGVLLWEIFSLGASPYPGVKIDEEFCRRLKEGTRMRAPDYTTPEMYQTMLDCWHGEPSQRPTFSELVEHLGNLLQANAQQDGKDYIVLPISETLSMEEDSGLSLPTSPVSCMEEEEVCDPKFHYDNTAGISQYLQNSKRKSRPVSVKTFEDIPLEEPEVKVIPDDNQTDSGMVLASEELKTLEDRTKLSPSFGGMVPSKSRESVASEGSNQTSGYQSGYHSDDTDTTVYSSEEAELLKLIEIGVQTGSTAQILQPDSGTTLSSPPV
Another series concerns HT-29. Briefly: Antiproliferative activity against human HT-29 cells expressing VEGFR after 72 hrs by MTT assay. The format is functional, cell-based. The note with it: HT-29, 72 h. Summed up:
as §1

The nature of series [3]: Lipophilicity, log D of the compound in octanol and water at pH 7.4 by shake flask method. The format is physicochemical.
Series [4] in a line: Protein binding in human serum by HPLC analysis. In kind it is ADME, cell-free. As to conditions: read-out: PB (converted). Summed up: (§2)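 [125I]-labelled compound incubated in fresh human serum at 4 °C and 37 °C at several time intervals. Bound fraction estimated after ethanol precipitation-extraction of proteins. Supernatant analysed by HPLC for intact radiolabelled compound.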

Series [5] can be described thus: Chemical stability of the compound in 1% tween-20 up to 24 hrs in dark. The format is physicochemical. Summed up: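 Radiolabelled [125I] compound held in saline containing 1% Tween-20 at 37 °C in the dark for up to 24 h. Radiochemical stability checked over that period.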
A further series concerns Serum. Briefly: Stability in human serum by HPLC analysis. The format is ADME, cell-free. Summed up: as §2

As a reminder, the IC50 is the midpoint of a concentration-inhibition curve. One may read the Kd as a measure of binding affinity in units of concentration. Higher therefore signals weaker binding. In the case of `CCN(CC)CCNC(=O)c1c(C)[nH]c(/C=C2\C(=O)Nc3ccc(I)cc32)c1C`, the results for the IC50 (in series [1]; in the series on HT-29) were 1120 nM and 1810 nM, respectively. The compound further displayed a Kd in series [2] of 16 nM.

One may read the logD as the decadic logarithm of the distribution of all forms, ionised or not, between an organic phase and buffer at a given pH. A high value points to a more lipophilic compound. `CCN(CC)CCNC(=O)c1c(C)[nH]c(/C=C2\C(=O)Nc3ccc([125I])cc32)c1C` yielded a logD in series [3] of 2.25. Moreover, in series [4], the fraction unbound is 0.95. In addition, the Stability entry (in series [5]; in the series on Serum) was “Stable” throughout.

Regarding `CCN(CC)CCNC(=O)c1c(C)[nH]c(/C=C2\C(=O)Nc3ccc(F)cc32)c1C` [SUNITINIB], the figures for the concentration for half-maximal inhibition (IC50) (in series [1]; in the series with HT-29) were 100 nM and 330 nM, respectively.

For the origin of these results see ChEMBL document CHEMBL2062463 (Bioorg Med Chem Lett, 2012).
